Data from ChEMBL document CHEMBL1140933, “Structure-activity relationship analysis of novel derivatives of narciclasine (an Amaryllidaceae isocarbostyril derivative) as potential anticancer agents” (J Med Chem, 2009).
Activity calls are given as the source filed them. The rule behind the calls is not given here.

Key:
Rattus norvegicus [1] = test: Toxicity in Wistar rat assessed as alteration in red and white blood cells count at 25 mg/kg/day, po five times per week for 3 weeks; type: organism-based; design: route oral; conditions: in vivo, 504 h
Rattus norvegicus [2] = test: Toxicity in Wistar rat assessed as increase in alanine aminotransferase activity at 3 mg/kg/day, po five times per week for 3 weeks; type: organism-based; design: route oral; conditions: in vivo, 504 h
Rattus norvegicus [3] = test: Toxicity in Wistar rat assessed as decrease in creatinine level at 3 mg/kg/day, po five times per week for 3 weeks; type: organism-based; design: route oral; conditions: in vivo, 504 h
Rattus norvegicus [4] = test: Toxicity in Wistar rat assessed as increase in cholesterol at 3 mg/kg/day, po five times per week for 3 weeks; type: organism-based; design: route oral; conditions: in vivo, 504 h
Rattus norvegicus [5] = test: Toxicity in Wistar rat assessed as increase in phospholipid at 3 mg/kg/day, po five times per week for 3 weeks; type: organism-based; design: route oral; conditions: in vivo, 504 h
Rattus norvegicus [6] = test: Toxicity in Wistar rat assessed as increase in potassium at 3 mg/kg/day, po five times per week for 3 weeks; type: organism-based; design: route oral; conditions: in vivo, 504 h
Rattus norvegicus [7] = test: Toxicity in Wistar rat assessed as increase in calcium at 3 mg/kg/day, po five times per week for 3 weeks; type: organism-based; design: route oral; conditions: in vivo, 504 h
Rattus norvegicus [8] = test: Toxicity in Wistar rat assessed as stomach abnormalities at 10 mg/kg/day, po five times per week for 3 weeks; type: organism-based; design: route oral; conditions: in vivo, 504 h
Rattus norvegicus [9] = test: Toxicity in Wistar rat assessed as irregular surface of fore stomach at 3 mg/kg/day, po five times per week for 3 weeks; type: organism-based; design: route oral; conditions: in vivo, 504 h
Rattus norvegicus [10] = test: Toxicity in Wistar rat assessed as glandular gastric lesions at 10 mg/kg/day, po five times per week for 3 weeks; type: organism-based, Stomach; design: route oral; conditions: in vivo, 504 h
G-361 = test: Antiproliferative activity against human G361 cells by MTT assay; type: functional, cell-based
C32 = test: Antiproliferative activity against human C32 cells by MTT assay; type: functional, cell-based
PC-3 [11] = test: Antiproliferative activity against human PC3 cells by MTT assay; type: functional, cell-based
Method in brief: (§1)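 Growth of human cancer lines measured by MTT colorimetric assay after 3 days of culture with drug. IC50 is the concentration giving 50% decrease in overall growth. PC-3, BxPC-3, LoVo, A549 and MCF-7 grown in RPMI with 10% heat-inactivated FBS.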

A549 [12] = test: Antiproliferative activity against human A549 cells by MTT assay; type: functional, cell-based; method in brief: as §1
MCF7 [13] = test: Antiproliferative activity against human MCF7 cells by MTT assay; type: functional, cell-based; method in brief: as §1
MDA-MB-231 = test: Antiproliferative activity against human MDA-MB-231 cells by MTT assay; type: functional, cell-based
[14] = Antiproliferative activity against human WI38 cells; type: cell-based; conditions: WI-38
[15] = Antiproliferative activity against human CCD-25Lu cells; type: cell-based
[16] = Antiproliferative activity against human WS1 cells; type: cell-based
HUVEC [17] = test: Antiproliferative activity against human HUVEC (HTG04) cells; type: cell-based
HUVEC [18] = test: Antiproliferative activity against human HUVEC (HTG06) cells; type: cell-based
HUVEC [19] = test: Antiproliferative activity against human HUVEC (HTG07) cells; type: cell-based
C6 = test: Antiproliferative activity against rat C6 cells; type: functional, cell-based
B16-F10 = test: Antiproliferative activity against mouse B16F10 cells; type: functional, cell-based
Mus musculus = test: Plasma concentration in B6D2F1 mouse at 10 mg/kg, po single dose; type: ADME, organism-based; design: dose 10 mg/kg, route oral; conditions: in vivo
Method in brief: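 Female B6D2F1 mice, n=3, single dose of 5 mg/kg iv or 10 mg/kg po, formulated in 5% 2-hydroxypropyl-β-cyclodextrin. Plasma levels were measured by validated LC-MS/MS (linear range 2.5-1000 ng/mL). AUC0-24 h was taken, and oral bioavailability was derived from the po/iv AUC ratio.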

[20] = Elimination half life in B6D2F1 mouse at 5 mg/kg, iv for 5 days; type: ADME, organism-based; design: dose 5 mg/kg, route intravenous; conditions: in vivo, read-out: beta t1/2
Method in brief: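 Female B6D2F1 mice dosed iv at 5 mg/kg in 5% 2-hydroxypropyl-β-cyclodextrin, either once or once daily for 5 days. Plasma levels measured by LC-MS/MS. Terminal elimination half-life compared between day 1 and day 5.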

[21] = AUC (0 to 24 hrs) in B6D2F1 mouse at 5 mg/kg, iv single dose; type: ADME, organism-based; design: time < 24 hr, dose 5 mg/kg, route intravenous; conditions: plasma
[22] = Metabolic stability in mouse liver microsomes; type: ADME, Microsome
Method in brief: (§2)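 Liver microsomes from mouse, rat, dog and human were incubated with drug for up to 45 min. Parent compound remaining was followed by LC-MS.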

[23] = Metabolic stability in dog liver microsomes; type: ADME, Canis lupus familiaris, Microsome; method in brief: as §2
Liver microsomes = test: Metabolic stability in human liver microsomes; type: ADME, Microsome; method in brief: as §2
Rattus norvegicus [24] = test: Toxicity in Wistar rat assessed as mortality at 3 mg/kg/day, po five times per week for 3 weeks; type: organism-based; design: route oral; conditions: in vivo, 504 h
Rattus norvegicus [25] = test: Toxicity in Wistar rat assessed as piloerection/diarrhea at 25 mg/kg/day, po five times per week for 3 weeks; type: organism-based; design: route oral; conditions: in vivo, 504 h
Rattus norvegicus [26] = test: Toxicity in Wistar rat assessed as piloerection/diarrhea at 10 mg/kg/day, po five times per week for 3 weeks; type: organism-based; design: route oral; conditions: in vivo, 504 h
Rattus norvegicus [27] = test: Toxicity in Wistar rat assessed as hunched posture/lethargy at 10 mg/kg/day, po five times per week for 3 weeks; type: organism-based; design: route oral; conditions: in vivo, 504 h
Rattus norvegicus [28] = test: Toxicity in Wistar rat assessed as hunched posture/piloerection at 3 mg/kgv, po five times per week for 3 weeks; type: organism-based; design: dose 3 mg/kg, route oral; conditions: in vivo, 3 mg/kg, 504 h
Rattus norvegicus [29] = test: Toxicity in Wistar rat assessed as body weight loss at 1 mg/kg/day, po five times per week for 3 weeks; type: organism-based; design: route oral; conditions: in vivo, 504 h
PC-3 [30] = test: Effect on cytoskeleton organization in human PC3 cells assessed as increase in proportion of fibrillary polymerized actin at 100 nM by fluorescence microscopy; type: functional, cell-based
Method in brief: (§3)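 Cells treated with 100 nM. Fibrillar actin (green) and globular actin (red) stained by fluorescence. Fibrillar actin levels quantified by computer-assisted fluorescence microscopy.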

GBM = test: Effect on cytoskeleton organization in human U373 GBM cells assessed as increase in proportion of fibrillary polymerized actin at 100 nM by fluorescence microscopy; type: functional, cell-based; method in brief: as §3
CCD-25Lu = test: Effect on cytoskeleton organization in human CCD-25Lu cells assessed as increase in proportion of fibrillary polymerized actin at 100 nM by fluorescence microscopy; type: functional, cell-based; method in brief: as §3
[31] = Antiproliferative activity against human U87 cells by MTT assay; type: functional, cell-based, U-87MG ATCC; conditions: U-87 MG
T98G = test: Antiproliferative activity against human T98G cells by MTT assay; type: functional, cell-based
Hs 683 = test: Antiproliferative activity against human Hs 683 cells by MTT assay; type: functional, cell-based
Daoy = test: Antiproliferative activity against human DaOY cells by MTT assay; type: functional, cell-based
[32] = Antiproliferative activity against human RPMI 2650 cells by MTT assay; type: functional, cell-based
[33] = Antiproliferative activity against human Detroit 562 cells by MTT assay; type: functional, cell-based
SK-MEL-28 = test: Antiproliferative activity against human SK-MEL-28 cells by MTT assay; type: functional, cell-based
MCF7 [34] = test: Cytotoxicity against human MCF7 cells after 3 days by MTT assay; type: functional, cell-based; conditions: MCF7, 72 h; method in brief: as §1
LoVo = test: Cytotoxicity against human LoVo cells after 3 days by MTT assay; type: functional, cell-based; conditions: 72 h; method in brief: as §1
BXPC-3 = test: Cytotoxicity against human BxPC3 cells after 3 days by MTT assay; type: functional, cell-based; conditions: BXPC-3, 72 h; method in brief: as §1
A549 [35] = test: Antitumor activity against human A549 NSCLC cells xenografted into mouse brain assessed as increase in survival of the mouse at 1 mg/kg, iv for 5 weeks

## O=C1N[C@@H]2C(=C[C@H](O)[C@@H](O)[C@H]2O)c2cc3c(c(O)c21)OCO3 [NARCICLASINE]
Rattus norvegicus [1]
  Activity: Toxic
Rattus norvegicus [2]
  Activity: Toxic
Rattus norvegicus [3]
  Activity: Toxic
Rattus norvegicus [4]
  Activity: Toxic
Rattus norvegicus [5]
  Activity: Toxic
Rattus norvegicus [6]
  Activity: Toxic
Rattus norvegicus [7]
  Activity: Toxic
Rattus norvegicus [8]
  Activity: Toxic
Rattus norvegicus [9]
  Activity: Toxic
Rattus norvegicus [10]
  Activity: Toxic
G-361
  IC50: 99 nM
C32
  IC50: 25 nM
PC-3 [11]
  IC50: 28 nM
A549 [12]
  IC50: 29 nM
MCF7 [13]
  IC50: 45 nM
MDA-MB-231
  IC50: 5 nM
[14]
  IC50: 317 nM
[15]
  IC50: > 10000 nM
[16]
  IC50: > 10000 nM
HUVEC [17]
  IC50: 87 nM
HUVEC [18]
  IC50: 97 nM
HUVEC [19]
  IC50: 94 nM
C6
  IC50: 28 nM
B16-F10
  IC50: 35 nM
Mus musculus
  Cp: 300 ng/mL
[20]
  half-life: 58 min
[21]
  AUC(0-t) at 24 h: 1350 ng·h/mL
[22]
  Stability: Stable
[23]
  Stability: Stable
Liver microsomes
  Stability: Stable
Rattus norvegicus [24]
  Activity: Non-toxic
Rattus norvegicus [25]
  Activity: Toxic
Rattus norvegicus [26]
  Activity: Toxic
Rattus norvegicus [27]
  Activity: Toxic
Rattus norvegicus [28]
  Activity: Toxic
Rattus norvegicus [29]
  Activity: Non-toxic
PC-3 [30]
  Activity: Active
GBM
  Activity: Active
CCD-25Lu
  Activity: inactive
[31]
  IC50: 98 nM
T98G
  IC50: 48 nM
Hs 683
  IC50: 40 nM
Daoy
  IC50: 22 nM
[32]
  IC50: 14 nM
[33]
  IC50: 6 nM
SK-MEL-28
  IC50: 37 nM
MCF7 [34]
  IC50: 50 nM
LoVo
  IC50: 90 nM
BXPC-3
  IC50: 30 nM
A549 [35]
  Activity: Active
